The source of these data is ChEMBL document CHEMBL1125920, “Synthesis and biological activity of 5-alkyl-1,7,8-trisubstituted-6-fluoroquinoline-3-carboxylic acids” (1991).

≈ marks a conversion by molar mass, not a printed value.

Experiment [1] has as its system Enterobacter cloacae. Nature of the experiment: Antibacterial activity against gram negative organism, […] (MA2646). It counts as functional.
Experiment [2] relates to Escherichia coli. Description: Antibacterial activity was determined against gram negative organism, E. coli(vogel). It counts as functional. In a few lines:
(§1)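 MIC by standard microtitration against a panel of 10 representative Gram-negative and Gram-positive organisms; values reported in µg/mL.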

In experiment [3] the test system is Klebsiella pneumoniae. Description: Antibacterial activity was determined against gram negative organism, K. pneumoniae (MGH-2). Format: functional. In a few lines: as §1
In experiment [4] the test system is Mus musculus. Nature of the experiment: In vivo subcutaneous protective dose was determined in female charles river CD-1 mice infected with Streptococcus pneumoniae. Format: functional. The following applies: sc, read-out: PD50. The gist of the method: (§2)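 Acute lethal systemic infection model in mice; drug given by subcutaneous injection; potency read out as median protective dose (PD50), in mg/kg.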

The subject of experiment [5] is Mus musculus. Description: In vivo oral protective dose was determined in female charles river CD-1 mice infected with Escherichia coli (vogel). Format: functional. Particulars: Mus musculus, po; read-out: PD50. In a few lines:
(§3)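 Acute lethal systemic infection model in mice; drug given orally by gavage; potency read out as median protective dose (PD50), in mg/kg.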

For experiment [6], the system named is Mus musculus. Nature of the experiment: In vivo oral protective dose was determined in female charles river CD-1 mice infected with Streptococcus pneumoniae. Particulars: read-out: PD50. It counts as functional. The gist of the method:
as §3

Experiment [7] concerns Mus musculus. Nature of the experiment: In vivo subcutaneous protective dose was determined in female charles river CD-1 mice infected with Escherichia coli (vogel). Format: functional. The following applies: sc, read-out: PD50. In a few lines: as §2
Experiment [8] has as its system Pseudomonas aeruginosa. Description: Antibacterial activity was determined against gram negative organism, Pseudomonas aeruginosa (UI-18). It counts as functional. The gist of the method:
as §1

In experiment [9] the test system is Bacteria. Nature of the experiment: Antibacterial activity was determined against gram negative organism, Providencia rettgeri. (M1771). It counts as functional. The gist of the method: as §1
Experiment [10] concerns Streptococcus pneumoniae. Description: Antibacterial activity was determined against gram positive organism, Streptococcus pneumoniae (SV-1). It counts as functional. In a few lines:
as §1

Experiment [11] deals with Enterococcus faecalis. Description: Antibacterial activity was determined against gram positive organism, Streptococcus faecalis (MGH-2). It counts as functional. In a few lines:
as §1

Experiment [12] relates to Streptococcus pyogenes. Nature of the experiment: Antibacterial activity was determined against gram positive organism, Streptococcus pyogenes (C203). Format: functional. In a few lines: as §1
Experiment [13] relates to Staphylococcus aureus. Nature of the experiment: Antibacterial activity was determined against gram positive organism, Staphylococcus aureus (H228). Format: functional. In a few lines: as §1
In experiment [14] the test system is Staphylococcus aureus. Description: Antibacterial activity was determined against gram positive organism, Staphylococcus aureus (UC76). It counts as functional. In a few lines:
as §1

Experiment [15] is described as follows: MIC ratio measured as the mean MICs of gram-negative bacteria. It counts as functional. In a few lines:
(§4)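 Geometric mean of the MICs (µg/mL) over the Gram-negative or the Gram-positive strains of the 10-organism microtitration panel, calculated separately for each class.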

Experiment [16] can be described thus: MIC ratio measured as the mean MICs of gram-positive bacteria. It counts as functional. In a few lines:
as §4

Experiment [17] deals with DNA gyrase (Escherichia coli) (UniProt P0AES6+P0AES4).

Regarding `Cc1c(F)c(N2CCNC(C)C2)cc2c1c(=O)c(C(=O)O)cn2C1CC1` (stereo not drawn) [GREPAFLOXACIN], the MIC in experiment [1] came to 0.025 µg/mL (≈ 0.0696 µM); in experiment [2], 0.013 µg/mL (≈ 0.0362 µM); in experiment [3], 0.05 µg/mL (≈ 0.139 µM); in experiment [8], 0.8 µg/mL (≈ 2.23 µM); in experiment [9], 0.2 µg/mL (≈ 0.556 µM); in experiment [10], 0.025 µg/mL (≈ 0.0696 µM). Further, the MIC came out at 0.1 µg/mL (≈ 0.278 µM) in experiment [11], 0.05 µg/mL (≈ 0.139 µM) in experiment [12], 0.1 µg/mL (≈ 0.278 µM) in experiment [13] and 0.025 µg/mL (≈ 0.0696 µM) in experiment [14]. The ED50 in experiment [4] is 8 mg/kg; in experiment [5], 1.5 mg/kg; in [6] it was 24 mg/kg; in [7] it was 0.5 mg/kg. In addition, the figures for the Ratio in [15] and in [16] were 0.6 and 2.07, respectively. The DNA cleavage in experiment [17] turned out to be 3.75 µg/mL.
Consider `CCNCC1CCN(c2c(F)c(C)c3c(=O)c(C(=O)O)cn(C4CC4)c3c2F)C1` (stereo not drawn), for which the MIC in experiment [1] turned out to be 0.1 µg/mL (≈ 0.247 µM); in experiment [2] it was 0.05 µg/mL (≈ 0.123 µM); in [3], 0.1 µg/mL (≈ 0.247 µM); in experiment [8], 0.8 µg/mL (≈ 1.97 µM); in experiment [9], 0.2 µg/mL (≈ 0.493 µM); in [10], 0.003 µg/mL (≈ 0.0074 µM). In addition, the MIC was 0.025 µg/mL (≈ 0.0617 µM) in [11], 0.006 µg/mL (≈ 0.0148 µM) in experiment [12], 0.013 µg/mL (≈ 0.0321 µM) in [13] and 0.003 µg/mL (≈ 0.0074 µM) in experiment [14]. Further, the ED50 in experiment [4] came to 1.6 mg/kg; in [5], 14 mg/kg; in [6] it was 2.8 mg/kg; in [7], 3 mg/kg. Further, the Ratio in experiment [15] turned out to be 0.15; in experiment [16] it was 0.0071. This molecule yielded a DNA cleavage in experiment [17] of 3 µg/mL.
In the case of `Cc1c(F)c(N2CCC(N)C2)c(F)c2c1c(=O)c(C(=O)O)cn2C1CC1` (stereo not drawn), the MIC in experiment [1] worked out at 0.006 µg/mL (≈ 0.0165 µM); in experiment [2] it was 0.006 µg/mL (≈ 0.0165 µM); in [3], 0.013 µg/mL (≈ 0.0358 µM); in [8], 0.4 µg/mL (≈ 1.1 µM); in [9] it was 0.025 µg/mL (≈ 0.0688 µM); in experiment [10], 0.003 µg/mL (≈ 0.00826 µM). The MIC in experiment [11] came out at 0.025 µg/mL (≈ 0.0688 µM); in experiment [12], 0.013 µg/mL (≈ 0.0358 µM); in experiment [13] it was 0.013 µg/mL (≈ 0.0358 µM); in experiment [14] it was 0.003 µg/mL (≈ 0.00826 µM). Also, the ED50 is 1.6 mg/kg in experiment [4], 2 mg/kg in experiment [5], 3 mg/kg in [6] and 0.5 mg/kg in experiment [7]. Further, the Ratio in [15] stood at 0.021; in experiment [16], 0.0082. Further, the DNA cleavage in experiment [17] worked out at 3 µg/mL.
In the case of `Cc1c(F)c(N2CCNCC2)c(F)c2c1c(=O)c(C(=O)O)cn2C1CC1`, the MIC in experiment [1] was 0.025 µg/mL (≈ 0.0688 µM); in experiment [2], 0.025 µg/mL (≈ 0.0688 µM); in experiment [3], 0.025 µg/mL (≈ 0.0688 µM); in [8], 0.2 µg/mL (≈ 0.55 µM); in experiment [9], 0.05 µg/mL (≈ 0.138 µM); in experiment [10], 0.025 µg/mL (≈ 0.0688 µM). Besides, the MIC turned out to be 0.05 µg/mL (≈ 0.138 µM) in experiment [11], 0.05 µg/mL (≈ 0.138 µM) in experiment [12], 0.025 µg/mL (≈ 0.0688 µM) in experiment [13] and 0.025 µg/mL (≈ 0.0688 µM) in [14]. Also, the ED50 in [4] came out at 13.5 mg/kg; in [5], 0.4 mg/kg; in [6] it was 14 mg/kg; in [7], 0.2 mg/kg. Also, the values for the Ratio in [15] and in experiment [16] were 0.043 and 0.033, respectively. In addition, in [17], the DNA cleavage stood at 2.75 µg/mL.

By MIC is commonly meant the lowest concentration that inhibits growth of the organism.
